Experimental data published in ChEMBL document CHEMBL1127829, “Nonpeptide peptidomimetic antagonists of the neuropeptide Y receptor: benextramine analogs with selectivity for the peripheral Y2 receptor” (J Med Chem, 1994).

Tests used:
[1] = species: Rattus norvegicus; experiment: Relative potency in displacing 1 nM [3H]NPY from benextramine-sensitive rat brain NPYsites
[2] = Concentration producing half maximal displacement of [3H]NPY specific binding from benextramine sensitive NPY binding sites in rat brain membranes; assay type: cell membranes
Outline: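 Membranes from male Sprague–Dawley rat brain (250–300 g), 1.2–1.6 mg protein/mL, were incubated with 1.0 nM [3H]NPY and 10–12 concentrations (10⁻³–10⁻⁷ M) of compound. Incubation was in duplicate in Krebs–Ringer bicarbonate with 50 mM phosphate, 0.1% BSA and 0.05% bacitracin (pH 7.4), at 25 °C for 90 min. Nonspecific binding was set with 1 μM NPY. Bound ligand was collected on PEI-treated GF/A filters and counted by scintillation. Runs were done at least in triplicate, and averaged data were fit to a two-site competitive isotherm.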

[3] = Percentage of maximum displacement of 1.0 nM [3H]NPY from rat brain membranes homogenates using 1.0 uM NPY to determine specific binding; assay type: cell membranes; settings: Membrane
Outline: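 Rat brain membranes (1.2–1.6 mg protein/mL) were incubated with 1.0 nM [3H]NPY and 10⁻³–10⁻⁷ M compound in duplicate. Buffer was pH 7.4 Krebs–Ringer bicarbonate/phosphate with BSA and bacitracin, at 25 °C for 90 min. Nonspecific binding was defined with 1.0 μM NPY, and results were filtered and counted by scintillation. The value is the maximal percentage of specific [3H]NPY binding displaced, from at least triplicate experiments.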

SMILES | IC50 [2] [µM] | maximal displacement of specific binding [3] [%] | Relative potency [1]
c1ccc2cc(CNCCCCCCNCCSSCCNCCCCCCNCc3ccc4ccccc4c3)ccc2c1 | 31.3 | 68 | 1.8
N=C(N)N(CCCCCCNCc1ccc2ccccc2c1)CCCCCCN(CCCCCCNCc1ccc2ccccc2c1)C(=N)N | 18.4 | 72 | 2.6
c1ccc2cc(CNCCCCCCNCCCCCCNCCCCCCNCc3ccc4ccccc4c3)ccc2c1 | 48.3 | 75 | 1
COc1ccccc1CNCCCCCCNCCSSCCNCCCCCCNCc1ccccc1OC [BENEXTRAMINE] | 57.6 | 65 | 1

Molecules with a lower IC50 [2], results first:

IC50 [2] [µM] | maximal displacement of specific binding [3] [%] | SMILES | Relative potency [1]
15 | 68 | N=C(N)N(CCCCCCNCC12C[C@H]3C[C@@H](C1)C[C@@H](C2)C3)CCSSCCN(CCCCCCNCC12C[C@H]3C[C@@H](C1)C[C@@H](C2)C3)C(=N)N | 3.8
14.8 | 76 | N=C(N)N(CCCCCCNCc1ccc2ccccc2c1)CCSSCCN(CCCCCCNCc1ccc2ccccc2c1)C(=N)N | 3.9
